# This is one part of a sample in which hits are shown more often than they occur.
# T cruzi growth-1: T. cruzi intracellular proliferation inhibitors, primary screen, cell-based, beta-gal Tulahuen parasites, NIH3T3 host, luminescence. AID 624255, 2012. inhibition, % at 8.34 µM. 77,000 tested, 5.9% active. T. cruzi beta-gal in NIH3T3, GalScreen luminescence, 90 h;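 active = mean inhibition above about 93%, with at least 55% of replicates each passing it, limit read from the data, passing the limit was not always enough; inconclusive = only one of those two conditions holds; inactive = neither condition holds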
# KDM4C inh: inhibitors of GASC-1 (KDM4C) histone demethylase, primary screen, biochemical, single concentration HTS; GST-KDM4C 2-372, H3K9me3 peptide, LANCE TR-FRET; inhibition, % at 12.5 µM; 96,000 tested, 0.15% active; AID 720574, 2013;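 active = mean replicate inhibition above about 25%, with at least 55% of replicates also reaching it, limit read from the data, passing the limit was not always enough; inconclusive = only one of those two conditions met; inactive = neither condition met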
#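 System – N-terminal GST-fused human GASC-1 (KDM4C) fragment, residues 2-372 · Input – enzyme final amount 10 nM · Technique – LANCE TR-FRET, Eu antibody, ULight-streptavidin, EDTA, ex 340 nm, em 618/671 nm · Medium – HEPES buffer, pH 7.5, plus ascorbate · Incubation – enzyme reaction 30 min, then detection 60 min, both room temperature · Reagent – H3K9me3 peptide with Fe(II)/2OG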
# IDH1 mut inh: inhibitors of IDH1 R132H reductase, primary screen, biochemical, plate reader, single point. diaphorase/resazurin fluorescence, 60 min. 70,000 tested, 0.18% active. inhibition, % at 10 µM; in the data active = inhibition above about 34%; inconclusive = no clear call, values can overlap the other calls; inactive = below about 11%;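 also: 0% = DMSO and 100% = no enzyme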
# Target sequence (O75874 whole entry R132H): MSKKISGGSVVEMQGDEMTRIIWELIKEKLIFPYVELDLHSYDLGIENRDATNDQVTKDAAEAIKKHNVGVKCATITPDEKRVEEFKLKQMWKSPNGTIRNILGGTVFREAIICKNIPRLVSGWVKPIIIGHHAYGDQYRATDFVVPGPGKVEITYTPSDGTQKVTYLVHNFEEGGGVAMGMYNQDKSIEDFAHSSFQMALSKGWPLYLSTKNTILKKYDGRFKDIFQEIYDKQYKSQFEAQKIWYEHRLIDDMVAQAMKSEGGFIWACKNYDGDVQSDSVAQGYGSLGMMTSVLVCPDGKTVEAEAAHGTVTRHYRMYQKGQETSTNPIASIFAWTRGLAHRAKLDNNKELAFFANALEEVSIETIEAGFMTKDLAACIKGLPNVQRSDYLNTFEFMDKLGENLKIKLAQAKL
# T cruzi growth-2: T. cruzi intracellular proliferation inhibitors, confirmation, cell-based, NIH3T3 host, beta-gal parasite, luminescence, cherry-pick; 5,600 tested, 72% active; inhibition, % at 8.35 µM; T. cruzi beta-gal in NIH3T3, GalScreen luminescence, 90 h; shares compounds with T cruzi growth-1;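 active = mean replicate inhibition above about 95% and at least 55% of replicates individually reaching it, limit read from the data; inconclusive = only one of the two criteria is met; inactive = neither criterion is met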
# T cruzi growth-3: inhibitors of intracellular T. cruzi replication, confirmation, NIH3T3 host cells, beta-gal parasites, cherry-pick, set 2; shares compounds with T cruzi growth-1; T. cruzi beta-gal in NIH3T3, GalScreen luminescence, 90 h; inhibition, % at 2.09 µM; 5,600 tested, 21% active;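 active = mean inhibition above about 95%, with at least 55% of replicates also reaching it, limit read from the data; inconclusive = meets just one of the two conditions; inactive = meets neither condition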;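 also: plate controls were neutral control median for no effect and positive control median for full effect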
# 3T3 cytotox: cytotoxicity in mouse NIH/3T3 fibroblasts, confirmation, cytotoxicity control for T. cruzi proliferation inhibitor project, cell-based, cherry-pick, single point; AID 651742, 2012; cytotoxicity (signal decrease), % at 8.35 µM; NIH/3T3 viability, CellTiter-Glo ATP luminescence, 90 h; 5,600 tested, 14% active; shares compounds with T cruzi growth-1;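 active = mean signal decrease across replicates above about 35% based on untreated-well scatter, with enough replicates individually passing, limit read from the data; inconclusive = no rule stated though some were filed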;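 also: 0% = median of neutral control wells and 100% = median of positive control wells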
# 3T3 cytotox 2: NIH/3T3 fibroblast cytotoxicity, confirmation, cytotoxicity control, cell-based, cherry-pick, single point, set 2. shares compounds with T cruzi growth-1. NIH/3T3 viability, CellTiter-Glo ATP luminescence, 90 h. inhibition, % at 24.9 µM. 5,600 tested, 56% active;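 active = mean loss of cell viability signal at or above a set limit, and enough replicates individually reaching it; inconclusive = meets only the mean limit or only the replicate share; inactive = meets neither condition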;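 also: 0% = median of neutral control wells and 100% = median of positive control wells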
# The depositor's hits bear a star; ? = inconclusive; · = no result shown.
SMILES,T cruzi growth-1,KDM4C inh,IDH1 mut inh,T cruzi growth-2,T cruzi growth-3,3T3 cytotox,3T3 cytotox 2
CC(C)CC#Cc1ccc([C@@H]2[C@@H](CO)N3CCCCN(C(=O)NC4CCCC4)C[C@@H]23)cc1,102*,-1,·,101*,64,20,107*
C[C@H](CO)N1C[C@H](C)[C@H](CN(C)C(=O)NC2CCCCC2)Oc2cc(C#Cc3cccc(F)c3)ccc2S1(=O)=O,·,0,0,·,·,·,·
CCCC#Cc1ccc2c(c1)O[C@@H](CN(C)Cc1ccccn1)[C@H](C)CN([C@@H](C)CO)S2(=O)=O,107*,14,0,96*,90,64*,93*
CCCN(C)C[C@H]1Oc2ncc(-c3ccccc3F)cc2C(=O)N([C@@H](C)CO)C[C@H]1C,61,1,0,·,·,·,·
CCC(=O)N1CC(=O)N2[C@H](C1)[C@H](c1ccc(C#CC3CCCCC3)cc1)[C@@H]2CO,·,0,·,·,·,·,·
CCN1[C@@H]2Cn3c(ccc(C4=CCCCC4)c3=O)[C@H]1[C@@H](C(=O)NCCc1ccncc1)[C@@H]2CO,99*,1,·,-20,0,-27,-27
N#C[C@@H]1[C@H](c2ccc(C#Cc3ccc(F)cc3)cc2)[C@@H](CO)N1C(=O)C1CCCC1,88,-3,·,·,·,·,·
Cc1ccc(S(=O)(=O)N(C)C[C@H]2OCCCC[C@@H](C)Oc3ccc(NS(=O)(=O)c4cccs4)cc3C(=O)N([C@@H](C)CO)C[C@@H]2C)cc1,?,0,2,107*,53,-3,15
COCC(=O)N1[C@H](CO)[C@H](c2ccccc2)C12CN(C(=O)NC1CCCC1)C2,·,-1,·,·,·,·,·
C[C@H](CO)N1C[C@H](C)[C@H](CN(C)S(=O)(=O)c2ccccc2)Oc2cc(-c3cccc(F)c3)ccc2S1(=O)=O,120*,-1,·,97*,100*,19,34*
O=C(c1cccnc1)N1CCCCN2[C@H](CO)[C@H](c3ccc(C#Cc4ccccc4)cc3)[C@@H]2C1,101*,·,·,110*,73,61*,43*
CCCC#Cc1ccc2c(c1)O[C@@H](CN(C)C(=O)CC1CC1)[C@H](C)CN([C@H](C)CO)S2(=O)=O,112*,-2,1,100*,-21,21,24*
COc1ccc(S(=O)(=O)N(C)C[C@@H]2Oc3ccc(NC(=O)C4CCCCC4)cc3C(=O)N([C@H](C)CO)C[C@H]2C)cc1,26,0,·,·,·,·,·
CCOC(=O)c1cccc(NC(=O)CSc2nc3ccccc3[nH]2)c1,·,·,0,·,·,·,·
C[C@H](CO)N1C[C@H](C)[C@@H](CN(C)Cc2ccc3c(c2)OCO3)Oc2ccc(NC(=O)Nc3ccccc3)cc2CC1=O,60,3,0,·,·,·,·
COc1ccc(NC(=O)Nc2ccc3c(c2)C(=O)N([C@H](C)CO)C[C@@H](C)[C@@H](CN(C)CC2CCCCC2)O3)cc1,22,0,0,·,·,·,·
N#C[C@H]1[C@H](c2ccc(C#CC3CCCC3)cc2)[C@H](CO)N1S(=O)(=O)c1ccccc1,90,-1,·,·,·,·,·
C[C@@H]1CN([C@@H](C)CO)C(=O)c2cc(NC(=O)c3ccccc3)ccc2O[C@@H](C)CCCCO[C@H]1CN(C)C(=O)c1ccccc1,?,7,-6,91,0,-2,0
CN(C)CC(=O)N1CC[C@@H]2[C@H]1c1cc(-c3ccccc3F)ccc1N(C)[C@@H]2CO,113*,2,·,102*,19,-8,24*
O=S(=O)(c1ccc(F)cc1)N1C[C@H]2[C@@H](c3ccccc31)[C@H](CO)N2Cc1ccccc1Cl,108*,-5,·,102*,94,26,38*
C[C@@H]1CN([C@H](C)CO)C(=O)c2cc(NS(=O)(=O)c3cccs3)ccc2O[C@H]1CN(C)Cc1ccc(-c2ccccc2)cc1,19,-3,4,·,·,·,·
C1=C(CN2CCOCC2)COc2c1cccc2OCC1CNCCO1 (stereo unspecified),·,·,1,·,·,·,·
COc1ccccc1NC(=O)N1CCCCN2[C@@H](CO)[C@H](c3ccc(-c4ccccc4)cc3)[C@@H]2C1,102*,·,·,100*,74,45*,103*
CCC(=O)N1C[C@@H]2[C@H](c3ccccc31)[C@@H](CO)N2C(=O)CC1CC1,6,0,·,·,·,·,·
CC(C)CC#Cc1ccc2c(c1)O[C@@H](CN(C)C(=O)Cc1cccnc1)[C@@H](C)CN([C@@H](C)CO)S2(=O)=O,·,0,13,·,·,·,·
SMILES,T cruzi growth-1,KDM4C inh,IDH1 mut inh,T cruzi growth-2,T cruzi growth-3,3T3 cytotox,3T3 cytotox 2
CCS(=O)(=O)N1[C@H](CO)[C@@H](c2ccc(C#Cc3ccccc3F)cc2)[C@@H]1C#N,?,-1,·,107*,109*,-1,5
Cc1ccc(S(=O)(=O)Nc2ccc3c(c2)C(=O)N([C@H](C)CO)C[C@H](C)[C@@H](CN(C)CC2CC2)OCCCC[C@H](C)O3)cc1,57,2,·,·,·,·,·
CS(=O)(=O)N1[C@H](C#N)[C@H](c2ccc(C#CC3CCCCC3)cc2)[C@@H]1CO,?,0,·,101*,107*,2,42*
CCCNC(=O)N1C[C@H](O)COC[C@H]2O[C@H](CC(=O)N3CCOCC3)CC[C@@H]21,11,-3,·,·,·,·,·
Cc1ccc(S(=O)(=O)N[C@@H]2CC[C@@H](CCNC(=O)C3CCCC3)O[C@@H]2CO)cc1,·,-2,0,·,·,·,·
C[C@@H]1CN([C@H](C)CO)C(=O)Cc2cc(NC(=O)NC3CCCCC3)ccc2O[C@@H]1CN(C)Cc1ccc(C(F)(F)F)cc1,37,-1,2,·,·,·,·
O=C(CN1CCOCC1)N1CCCCN2[C@@H](CO)[C@@H](c3ccc(-c4ccccc4F)cc3)[C@@H]2C1,83,0,·,·,·,·,·
C[C@H]1CN([C@@H](C)CO)S(=O)(=O)c2ccc(C3=CCCCC3)cc2O[C@H]1CN(C)S(C)(=O)=O,64,-1,-14,·,·,·,·

# Assay outcomes from PubChem BioAssay.
